GSH bead fluor: compound fluorescence on glutathione beads, profiling panel, artefact control, biophysical, 488/530 nm, flow cytometry | fluorescence (KMESF) at 10 µM | actives 0.25% (n = 190,000) | GSH beads flow cytometry, compound fluorescence 488/530 nm; stronger effect = higher value; in the data active means fluorescence above about 89;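 further: glutathione beads carrying GST-tagged Bcl family fusion proteins plus one bare bead set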
DSG3 Ab inh: inhibitors of pemphigus antibody binding to DSG3, primary screen, biochemical, bead-based, flow cytometry, scFv-GFP. AID 588358, 2011. binding (percent of control), % at 10 µM. Desmoglein-3 (Homo sapiens), P32926. DSG3-coupled beads, scFv-anti-DSG3-GFP binding; stronger effect = lower value. actives 0.48% (n = 310,000);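 active means binding more than 3 SD below its plate's average and above zero; inconclusive means below that plate limit but binding exactly zero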;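 further: hits lower antibody fragment binding to DSG3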
Target sequence (P32926 whole entry, looked up, the tested form may be a part): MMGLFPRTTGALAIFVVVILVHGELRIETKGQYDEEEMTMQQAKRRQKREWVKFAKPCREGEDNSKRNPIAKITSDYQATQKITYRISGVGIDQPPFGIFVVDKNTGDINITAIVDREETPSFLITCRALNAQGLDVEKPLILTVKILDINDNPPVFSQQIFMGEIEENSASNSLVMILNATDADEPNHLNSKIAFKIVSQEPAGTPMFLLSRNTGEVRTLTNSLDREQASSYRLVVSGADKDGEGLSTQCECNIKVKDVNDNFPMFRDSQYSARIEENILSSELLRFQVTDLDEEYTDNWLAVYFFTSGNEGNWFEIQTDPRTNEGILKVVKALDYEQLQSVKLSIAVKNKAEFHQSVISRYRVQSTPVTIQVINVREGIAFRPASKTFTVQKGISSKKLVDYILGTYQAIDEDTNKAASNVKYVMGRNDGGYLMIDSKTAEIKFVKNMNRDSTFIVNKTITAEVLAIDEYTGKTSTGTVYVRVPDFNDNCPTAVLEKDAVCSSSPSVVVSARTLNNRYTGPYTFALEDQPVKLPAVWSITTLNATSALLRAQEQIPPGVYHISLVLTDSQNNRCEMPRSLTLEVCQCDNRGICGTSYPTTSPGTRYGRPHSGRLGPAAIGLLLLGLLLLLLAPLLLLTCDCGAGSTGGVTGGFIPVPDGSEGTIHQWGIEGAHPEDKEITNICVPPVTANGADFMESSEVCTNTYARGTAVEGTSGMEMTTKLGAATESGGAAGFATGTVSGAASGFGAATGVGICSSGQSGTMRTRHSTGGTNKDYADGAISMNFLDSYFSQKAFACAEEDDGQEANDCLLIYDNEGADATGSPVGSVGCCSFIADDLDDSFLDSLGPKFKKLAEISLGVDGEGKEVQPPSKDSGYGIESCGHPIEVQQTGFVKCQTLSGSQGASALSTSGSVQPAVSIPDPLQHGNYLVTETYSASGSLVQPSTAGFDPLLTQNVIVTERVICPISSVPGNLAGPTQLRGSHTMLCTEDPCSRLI
Avidin bead fluor: green autofluorescence of compounds with avidin beads – biophysical, 488/530 nm, flow cytometry, artefact control, profiling panel. compound fluorescence 488/530 nm; stronger effect = higher value. fluorescence (KMESF) at 10 µM. AID 1775, 2009. actives 0.38% (n = 220,000); in the data active means fluorescence above about 47
Arrestin-AP2 inh: inhibitors of beta-arrestin/AP2 binding, primary screen, biochemical, GPCR trafficking, flow cytometry. beta-arrestin 1 C-terminal peptide binding to AP2 beta2-adaptin appendage (human). actives 0.31% (n = 340,000). inhibition, % at 10 µM. FITC-arrestin peptide / GST-AP2 beads; AP2 beta2 appendage carries R879A mutation;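 active means inhibition above a set limit, near 3 SD of compounds lacking own fluorescence, cut at about 54% in these data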
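Material – AP2 appendage R879A on GSH beads · Buffer or medium – PBS with 0.05% Tween 20 and 0.1% BSA · Probe or stimulus – fluorescein-tagged arrestin peptide at 50 nM final · Incubation – compound with beads 12 min RT, then probe 1 h RT · Detection – high-throughput flow cytometry of beads, ex 488, em 535 nm · Evaluation – percent response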
Each line names hits and unclear results; the compound was inactive in the other large screens. Shown are actives, neighbours in structure and some others; about 1.1% of the full set was active somewhere.

Cc1cc(C)nc(SCC(=O)N/N=C/c2cccc([N+](=O)[O-])c2)n1	none
CC(=O)c1ccc(NC(=O)Cn2cnc(S(=O)(=O)N3CCc4ccccc43)c2)cc1	DSG3 Ab inh 79 (no result: GSH bead fluor, Avidin bead fluor)
COc1cc(C2CC(=O)N(CC(=O)NCC3CCCO3)c3ccccc3S2)cc(OC)c1OC (stereo not given)	none
CCc1cc2cc3c(cc2nc1SCC(=O)Nc1cc(C)on1)OCO3	DSG3 Ab inh 87
O=c1c2cnn(-c3ccccc3)c2ncn1Cc1ccccc1	none
COc1cc(SC)ccc1C(=O)N(Cc1ccccc1)c1ccccn1	Avidin bead fluor 51 (no result: GSH bead fluor)
Cc1cc(C)nc(NS(=O)(=O)c2ccc(NC(=S)NC(=O)CC(C)C)cc2)n1	Avidin bead fluor 118
Cc1cc(C)n(S(=O)(=O)c2ccc(C)c(C)c2)n1	none (no result: GSH bead fluor, Avidin bead fluor)
CC(C)(C)NC(=O)NC(=O)COC(=O)c1cc[n+]([O-])cc1	Avidin bead fluor 207
O=C(Nc1ccccc1Oc1ccccc1)c1cnccn1	none
CCN=C1SC(CC(=O)NCC)C(=O)N1CC (stereo not given)	Avidin bead fluor 74
Cc1ccc(C(=O)OCC(=O)N2CCc3ccccc32)cc1	Avidin bead fluor 50
COc1ccc2c(=O)c3c(=O)n(Cc4ccco4)c(-c4ccc(C)cc4)nc3oc2c1	none
O=C(CCCCCN1C(=O)c2cccc3cccc(c23)C1=O)NCCO	DSG3 Ab inh 73.5
CCCCN(C)C(=O)Cn1cnc2sc(C)cc2c1=O	Avidin bead fluor 110
COc1ccccc1NOC(=O)CCOc1ccccc1	none (no result: GSH bead fluor, Avidin bead fluor)
CC(Sc1nnc(N)s1)C(=O)Nc1ccc2c(c1)OCO2 (stereo not given)	DSG3 Ab inh 89 (no result: GSH bead fluor, Avidin bead fluor)
O=C(CN1C(=O)NC2(CCCC2)C1=O)Nc1cccc(Cl)c1Cl	DSG3 Ab inh 57 (no result: GSH bead fluor, Avidin bead fluor)
CC(C)C(C(=O)O)N1C(=O)/C(=C/C=C/c2ccco2)SC1=S (stereo not given)	DSG3 Ab inh 76.4
Cn1c(=O)oc2cc(S(=O)(=O)N3CCC(C(=O)NCC4COc5ccccc5O4)CC3)ccc21 (stereo not given)	DSG3 Ab inh -15
Cc1cc(C)nc(NS(=O)(=O)c2ccc(NC(=S)NC(=O)C(C)(C)C)cc2)n1	none
Cc1ccc(NCc2nnc(SCC(=O)O)n2Cc2ccccc2)cc1Cl	none
Cc1c(C(=O)NCc2ccc3c(c2)OCO3)sc2nc(-c3ccccc3)cn12	DSG3 Ab inh 58
CC(C)Cn1nc(C(=O)OCC(=O)NCC(F)(F)F)c2ccccc2c1=O	none
O=C(NNC1=NCCC1)c1ccc(Br)cc1	GSH bead fluor 261
O=c1c2cc([N+](=O)[O-])ccc2sn1-c1ccccc1	DSG3 Ab inh 65.7 (no result: GSH bead fluor, Avidin bead fluor, Arrestin-AP2 inh)
Cc1cnc(NS(=O)(=O)c2ccccc2)c(C)n1	DSG3 Ab inh 66.3 (no result: GSH bead fluor, Avidin bead fluor)
CCCCCC(=O)N1C[C@H](O)[C@@H](n2cc(-c3ccc(F)cc3)nn2)C[C@@H]1c1ccc(C)cc1	none (no result: GSH bead fluor, Avidin bead fluor, Arrestin-AP2 inh)
CCOC(=O)C1CCN(C(=O)CCNS(=O)(=O)c2cc(Br)cnc2N)CC1	none (no result: GSH bead fluor, Avidin bead fluor)
CC1(C)CC(NC(=S)Nc2ccc([N+](=O)[O-])cc2)CC(C)(C)N1	none
Cc1ccc(/C=C/C(=O)OCC(=O)N(CC(C)C)c2c(N)n(Cc3ccccc3)c(=O)[nH]c2=O)o1	DSG3 Ab inh 92 (no result: GSH bead fluor, Avidin bead fluor)
Cc1cc(-c2ccc(Cl)cc2)n2nc(N)nc2n1	DSG3 Ab inh 75.4
O=C(NCC1OCCc2ccccc21)c1ccc(NC(=O)c2ccc(Cl)cc2Cl)cc1 (stereo not given)	Avidin bead fluor 190
O=C(O)c1ccc(N2C(=O)c3cccc4c(C(=O)O)ccc(c34)C2=O)cc1	none (no result: DSG3 Ab inh)
CCSc1nnc(NC(=O)CSc2nnc(CNC(=O)c3ccccc3F)o2)s1	DSG3 Ab inh 54
CC(C)CC(NC(=O)c1ccccc1)C(=O)OCC(=O)Nc1ccc(Br)cn1 (stereo not given)	Avidin bead fluor 346
COc1cc(C(=O)N/C(=C\c2cn(C)c3ccccc23)C(=O)NCCCn2ccnc2)cc(OC)c1OC	DSG3 Ab inh inconclusive (no result: GSH bead fluor, Avidin bead fluor)
CCN(CC(=O)Nc1ccccc1C(F)(F)F)C(=O)COc1cccc2c1OC(C)(C)C2	none (no result: GSH bead fluor, Avidin bead fluor)
O=C1CSC(c2ccncc2)N1Cc1ccco1 (stereo not given)	DSG3 Ab inh 80
O=C(CN1CCN(c2ccc(O)cc2)CC1)Nc1ccc(S(=O)(=O)N2CCCC2)cc1	DSG3 Ab inh 73 (no result: GSH bead fluor, Avidin bead fluor)
CCC(=O)N1CCc2cc(S(=O)(=O)N3CCCCC3CC)ccc21 (stereo not given)	none (no result: GSH bead fluor, Avidin bead fluor)
COc1ccc2[nH]c3nc(SCC(=O)NNC(=O)c4ccc(OC)c(OC)c4)nnc3c2c1	DSG3 Ab inh 15
COc1ccc(C(=O)Cc2ccccc2)cc1OC	none
O=c1cc(CN2CCN(c3ccccc3O)CC2)nc2sccn12	GSH bead fluor 255
CC1CCCCC12NC(=O)N(CC(=O)Nc1ccccc1N1CCOCC1)C2=O (stereo not given)	none
C=CCOC(=O)C1=C(C)NC(SCC(N)=O)=C(C#N)C1c1cccs1 (stereo not given)	DSG3 Ab inh 18
Cc1nnc(N(Cc2ccco2)C(=O)c2ccc(C#N)cc2)s1	GSH bead fluor 110
CSc1cccc(NS(=O)(=O)c2ccc(-c3coc(C)n3)cc2)c1	DSG3 Ab inh 3.0 (no result: GSH bead fluor, Avidin bead fluor)
Cc1c(N=Cc2ccc[nH]2)c(=O)n(-c2ccccc2)n1C	Avidin bead fluor 56
CC(C)CNC(=O)COC(=O)c1cc(Cl)cc(Cl)c1N	GSH bead fluor 265
CCOC(=O)CSc1nc2sc(C)c(C)c2c(=O)n1N	DSG3 Ab inh 57
Nc1ccc2c(c1)[nH]c(=O)c1cc(N)ccc12	DSG3 Ab inh 75.4 (no result: GSH bead fluor, Avidin bead fluor, Arrestin-AP2 inh)
COC(=O)c1ccc(CNC(=O)Cn2cnnn2)cc1	DSG3 Ab inh 81 (no result: GSH bead fluor, Avidin bead fluor)
CCOC(=O)c1c(NC(=O)COC(=O)c2cccc([N+](=O)[O-])c2)sc(C(=O)N(C)C)c1C	none (no result: GSH bead fluor, Avidin bead fluor, Arrestin-AP2 inh)
Cn1c(SCc2cccc(F)c2)nnc1-c1ccccn1	none
O=C(CSc1nc2ccccc2o1)N1CCCC1	GSH bead fluor 260
N#Cc1cccnc1N1CCN(C(=O)c2ccco2)CC1	none (no result: GSH bead fluor)
CSCC[C@H](NC(=O)c1cccnc1)c1nnc2ccccn12	none (no result: GSH bead fluor, Avidin bead fluor)
CCOc1ccc(-c2c(C(=O)N/N=C/c3ccco3)nnn2-c2nonc2N)cc1	DSG3 Ab inh 3.4 (no result: GSH bead fluor, Avidin bead fluor)
CC(C)NC(=O)C1CCN(Cc2cccc(OCc3ccccc3)c2)CC1	DSG3 Ab inh 83 (no result: GSH bead fluor, Avidin bead fluor, Arrestin-AP2 inh)
COc1cc2ccccc2cc1-c1nnc(COc2ccccc2)o1	DSG3 Ab inh 89.8
CC(C)(C)c1ccc(Cn2c(=O)cnc3ccccc32)cc1	none (no result: GSH bead fluor, Avidin bead fluor)
Clc1cccc(C2Nc3cccc4cccc(c34)N2)c1	Arrestin-AP2 inh 54.9 (no result: GSH bead fluor, Avidin bead fluor)
Cn1ccsc1=NC(=O)c1ccc(S(=O)(=O)C(F)F)cc1	none (no result: GSH bead fluor, Avidin bead fluor)
